Data as given in ChEMBL document CHEMBL1137082, “Potent and selective conformationally restricted neuronal nitric oxide synthase inhibitors” (J Med Chem, 2004).

What was measured:
[1] = molecular target: T1, Nitric oxide synthase, inducible (Mus musculus, UniProt P29477); experiment: Inhibitory activity against inducible nitric oxide synthase (iNOS)
T1 sequence (P29477 whole entry): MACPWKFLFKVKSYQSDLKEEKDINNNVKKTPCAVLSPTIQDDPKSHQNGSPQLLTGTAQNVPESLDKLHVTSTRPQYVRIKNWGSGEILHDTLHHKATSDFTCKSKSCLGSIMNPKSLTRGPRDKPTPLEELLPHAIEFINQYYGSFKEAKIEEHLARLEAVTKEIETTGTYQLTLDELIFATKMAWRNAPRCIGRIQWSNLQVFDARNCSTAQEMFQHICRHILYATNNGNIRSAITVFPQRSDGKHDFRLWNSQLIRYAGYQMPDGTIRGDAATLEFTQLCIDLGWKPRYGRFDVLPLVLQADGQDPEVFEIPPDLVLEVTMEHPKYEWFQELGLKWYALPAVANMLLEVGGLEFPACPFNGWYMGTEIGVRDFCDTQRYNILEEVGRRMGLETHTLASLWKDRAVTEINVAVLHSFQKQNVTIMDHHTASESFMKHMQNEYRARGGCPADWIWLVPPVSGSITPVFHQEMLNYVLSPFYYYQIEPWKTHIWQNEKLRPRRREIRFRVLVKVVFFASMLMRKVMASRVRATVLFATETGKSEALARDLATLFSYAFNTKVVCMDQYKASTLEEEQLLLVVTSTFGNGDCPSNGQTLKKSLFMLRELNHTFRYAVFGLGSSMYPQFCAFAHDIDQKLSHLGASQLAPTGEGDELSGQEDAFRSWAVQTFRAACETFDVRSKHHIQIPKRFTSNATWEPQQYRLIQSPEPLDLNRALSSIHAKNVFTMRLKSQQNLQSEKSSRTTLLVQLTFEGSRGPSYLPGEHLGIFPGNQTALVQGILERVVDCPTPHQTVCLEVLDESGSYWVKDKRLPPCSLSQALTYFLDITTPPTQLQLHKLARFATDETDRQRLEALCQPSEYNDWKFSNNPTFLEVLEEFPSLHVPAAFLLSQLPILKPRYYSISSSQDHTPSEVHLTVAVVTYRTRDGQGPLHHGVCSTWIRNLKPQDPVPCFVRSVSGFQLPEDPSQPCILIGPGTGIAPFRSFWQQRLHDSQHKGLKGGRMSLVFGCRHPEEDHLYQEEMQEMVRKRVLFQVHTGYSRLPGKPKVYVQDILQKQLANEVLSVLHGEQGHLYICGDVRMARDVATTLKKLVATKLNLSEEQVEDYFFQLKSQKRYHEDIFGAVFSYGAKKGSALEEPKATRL

Nitric oxide synthase 1 [2] = molecular target: T2, Nitric oxide synthase 1 (Rattus norvegicus, UniProt P29476); experiment: Inhibitory activity against neuronal nitric oxide synthase (nNOS)
[3] = molecular target: T1, Nitric oxide synthase, inducible
[4] = molecular target: T3, Nitric oxide synthase, inducible (Mus musculus) (UniProt P29477); experiment: Inhibitory activity against inducible nitric oxide synthase (iNOS) at 100 uM; parameters: scale not given: the % may be the effect or the level left
T3 sequence (whole entry): T1 sequence (P29477 whole entry)
Method in brief: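 Single-point screen against murine macrophage iNOS: enzyme residual activity measured at 100 μM inhibitor. NO formation monitored by hemoglobin capture assay with a UV/vis spectrophotometer.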

Nitric oxide synthase 1 [5] = molecular target: T2, Nitric oxide synthase 1; experiment: Binding affinity towards neuronal nitric oxide synthase (nNOS)

T2 sequence (P29476 whole entry): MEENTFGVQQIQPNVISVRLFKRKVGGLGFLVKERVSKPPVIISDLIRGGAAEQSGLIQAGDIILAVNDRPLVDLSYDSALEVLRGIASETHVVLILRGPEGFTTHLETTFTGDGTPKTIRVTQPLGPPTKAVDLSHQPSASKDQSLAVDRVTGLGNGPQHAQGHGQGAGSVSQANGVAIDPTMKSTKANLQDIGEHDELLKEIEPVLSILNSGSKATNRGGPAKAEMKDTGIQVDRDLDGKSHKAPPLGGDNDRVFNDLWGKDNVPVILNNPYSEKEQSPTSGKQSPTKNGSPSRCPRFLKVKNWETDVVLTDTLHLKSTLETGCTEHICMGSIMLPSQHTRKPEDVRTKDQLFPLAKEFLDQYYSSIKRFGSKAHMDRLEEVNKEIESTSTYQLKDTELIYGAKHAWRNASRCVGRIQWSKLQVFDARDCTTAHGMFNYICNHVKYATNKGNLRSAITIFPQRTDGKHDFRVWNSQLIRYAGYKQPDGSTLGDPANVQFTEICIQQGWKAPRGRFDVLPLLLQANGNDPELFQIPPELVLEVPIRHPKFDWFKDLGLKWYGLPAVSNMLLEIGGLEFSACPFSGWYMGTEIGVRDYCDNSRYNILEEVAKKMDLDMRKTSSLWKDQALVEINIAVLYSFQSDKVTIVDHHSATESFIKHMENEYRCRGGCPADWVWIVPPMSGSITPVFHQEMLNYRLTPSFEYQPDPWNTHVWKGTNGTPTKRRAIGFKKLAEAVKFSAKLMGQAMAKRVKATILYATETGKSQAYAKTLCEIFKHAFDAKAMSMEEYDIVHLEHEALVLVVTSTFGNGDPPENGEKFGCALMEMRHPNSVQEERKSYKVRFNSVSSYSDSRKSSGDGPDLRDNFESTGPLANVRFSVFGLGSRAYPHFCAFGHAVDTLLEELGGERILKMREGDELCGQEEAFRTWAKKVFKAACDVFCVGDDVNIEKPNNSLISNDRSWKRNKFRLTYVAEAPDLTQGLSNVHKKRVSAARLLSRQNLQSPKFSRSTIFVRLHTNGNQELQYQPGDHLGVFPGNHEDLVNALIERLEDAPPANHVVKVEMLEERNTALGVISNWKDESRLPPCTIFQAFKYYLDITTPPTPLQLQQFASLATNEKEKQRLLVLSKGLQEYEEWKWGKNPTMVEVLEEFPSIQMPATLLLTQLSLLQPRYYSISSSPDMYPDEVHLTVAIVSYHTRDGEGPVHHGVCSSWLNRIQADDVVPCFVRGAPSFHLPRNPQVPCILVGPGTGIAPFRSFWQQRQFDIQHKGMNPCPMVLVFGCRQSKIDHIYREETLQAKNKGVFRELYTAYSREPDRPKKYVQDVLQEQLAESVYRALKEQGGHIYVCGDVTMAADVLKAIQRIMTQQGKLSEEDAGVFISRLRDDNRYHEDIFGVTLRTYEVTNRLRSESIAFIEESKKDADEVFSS

SMILES | IC50 [1] | IC50 (Nitric oxide synthase 1 [2]) | Ki [3] | Activity [4] | Ki (Nitric oxide synthase 1 [5])
NC(=O)[C@@H]1C[C@@H](NC(=O)[C@@H](N)CCC/N=C(\N)N[N+](=O)[O-])CN1 | 65 µM | 0.64 µM | 29 µM | 10% | 
N=C(NCCC[C@H](N)C(=O)NC1CNC(C(N)=O)C1)N[N+](=O)[O-] (single isomer, unassigned) | 441 µM | 9.6 µM | 199 µM | 78% | 1.1 µM
